Test results from ChEMBL document CHEMBL1127343, “"Glycylcyclines". 3. 9-Aminodoxycyclinecarboxamides” (1994).
Values after ≈ are worked out from the molar mass of the structure shown. Where a SMILES comes first, the peptide text is derived from it. The star is where a group is joined. X1 = C[C@H]1c2ccc(N*)c(O)c2C(=O)C2=C(O)[C@]3(O)C(O)=C(C(N)=O)C(=O)[C@@H](N(C)C)C3[C@@H](O)C21

Tests used:
Type in all cases: functional
[1] = tested on: Escherichia coli; test: In vitro antibacterial activity was measured on gram negative bacteria Escherichia coli UBMS 90-4 tet-M (ribosomal protection) cell lines
How it was run: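 Agar dilution MIC on Mueller-Hinton II agar. Inoculum (1–5) × 10^5 CFU/mL, drug range 32–0.004 μg/mL. Plates incubated 18 h at 35 °C in a forced-air incubator. MIC is the lowest concentration that inhibits growth. The strain panel covered tetracycline-sensitive and -resistant strains. Tetracycline, minocycline and doxycycline were run as standards in each assay.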

[2] = tested on: Staphylococcus aureus; test: In vitro antibacterial activity was measured on gram positive bacteria Staphylococcus aureus smith cell lines
How it was run: (§1)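 MIC by agar dilution on Mueller-Hinton II agar; inoculum (1–5) × 10^5 CFU/mL; antibiotic range 32–0.004 μg/mL; plates incubated 18 h at 35 °C in forced-air incubator. MIC taken as lowest concentration inhibiting growth. Tetracycline, minocycline and doxycycline run as standards in each assay.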

[3] = tested on: Staphylococcus aureus; test: In vitro antibacterial activity was measured on gram positive bacteria Staphylococcus aureus UBMS 88-7 tet-k(efflux resistance) cell lines
[4] = tested on: Escherichia coli; test: In vitro antibacterial activity was measured on gram negative bacteria Escherichia coli UBMS 90-5 sensitive cell lines; how it was run: as §1
[5] = tested on: Staphylococcus aureus; test: In vitro antibacterial activity was measured on gram positive bacteria Staphylococcus aureus UBMS 90-1 tet-M (ribosomal protection) cell lines; how it was run: as §1
[6] = tested on: Staphylococcus aureus; test: In vitro antibacterial activity was measured on gram positive bacteria Staphylococcus aureus UBMS 90-3 sensitive cell lines; how it was run: as §1
[7] = tested on: Escherichia coli; test: In vitro antibacterial activity was measured on gram negative bacteria Escherichia coli PRP-1 tet-a(efflux resistance) cell lines
[8] = tested on: Escherichia coli; test: In vitro antibacterial activity was measured on gram negative bacteria Escherichia coli J3272 tet-C(efflux resistance) cell lines
[9] = tested on: Escherichia coli; test: In vitro antibacterial activity was measured on gram negative bacteria Escherichia coli UBMS 88-1 tet-B(efflux resistance) cell lines

Row | Compound | MIC [1] [µg/mL] | MIC [2] [µg/mL] | MIC [3] [µg/mL] | MIC [4] [µg/mL] | MIC [5] [µg/mL] | MIC [6] | MIC [7] [µg/mL] | MIC [8] [µg/mL] | MIC [9] [µg/mL]
1 | CC(C)C[C@H](NC(=O)[C@@H](N)CC(C)C)C(=O)Nc1ccc2c(c1O)C(=O)C1=C(O)[C@]3(O)C(O)=C(C(N)=O)C(=O)[C@@H](N(C)C)C3[C@@H](O)C1[C@H]2C (stereo partly drawn) | > 32 | 8 (≈ 11.7 µM) | 32 (≈ 46.7 µM) | > 32 | 4 (≈ 5.83 µM) | 4 µg/mL (≈ 5.83 µM) | – | – | –
2 | CC(C)C[C@@H](N)C(=O)Nc1ccc2c(c1O)C(=O)C1=C(O)[C@]3(O)C(O)=C(C(N)=O)C(=O)[C@@H](N(C)C)C3CC1C2 (stereo partly drawn) | 8 (≈ 14.7 µM) | 8 (≈ 14.7 µM) | – | 8 (≈ 14.7 µM) | 16 (≈ 29.5 µM) | 8 µg/mL (≈ 14.7 µM) | – | – | –
3 | CC(=O)Nc1ccc2c(c1O)C(=O)C1=C(O)[C@]3(O)C(O)=C(C(N)=O)C(=O)[C@@H](N(C)C)C3[C@@H](O)C1[C@H]2C (stereo partly drawn) | 32 (≈ 63.8 µM) | 0.5 (≈ 0.997 µM) | – | 8 (≈ 16 µM) | > 32 | 0.25 µg cm··-2 | – | – | –
4 | C[C@H]1c2ccc(NC(=O)[C@@H](N)CCCCN)c(O)c2C(=O)C2=C(O)[C@]3(O)C(O)=C(C(N)=O)C(=O)[C@@H](N(C)C)C3[C@@H](O)C21 (stereo partly drawn) | > 32 | > 32 | 16 (≈ 27.2 µM) | > 32 | > 32 | > 32 µg/mL | – | – | –
5 | C[C@H]1c2cccc(O)c2C(=O)C2=C(O)[C@]3(O)C(O)=C(C(N)=O)C(=O)[C@@H](N(C)C)[C@@H]3[C@@H](O)C21 (stereo partly drawn) | > 32 | 0.12 (≈ 0.27 µM) | – | 1 (≈ 2.25 µM) | 8 (≈ 18 µM) | 0.12 µg/mL (≈ 0.27 µM) | 16 (≈ 36 µM) | 16 (≈ 36 µM) | 32 (≈ 72 µM)
6 | COC(=O)Nc1ccc2c(c1O)C(=O)C1=C(O)[C@]3(O)C(O)=C(C(N)=O)C(=O)[C@@H](N(C)C)C3[C@@H](O)C1[C@H]2C (stereo partly drawn) | > 32 | 0.06 (≈ 0.116 µM) | 4 (≈ 7.73 µM) | > 32 | 16 (≈ 30.9 µM) | 0.06 µg/mL (≈ 0.116 µM) | – | – | –
7 | C[C@H]1c2ccc(NC(=O)[C@@H](N)CCC(=O)O)c(O)c2C(=O)C2=C(O)[C@]3(O)C(O)=C(C(N)=O)C(=O)[C@@H](N(C)C)C3[C@@H](O)C21 (stereo partly drawn) | > 32 | > 32 | – | > 32 | > 32 | 32 µg/mL (≈ 54.4 µM) | – | – | –
8 | C[C@H]1c2ccc(NC(=O)CN3CCCC3)c(O)c2C(=O)C2=C(O)[C@]3(O)C(O)=C(C(N)=O)C(=O)[C@@H](N(C)C)C3[C@@H](O)C21 (stereo partly drawn) | 0.25 (≈ 0.438 µM) | 0.5 (≈ 0.876 µM) | 4 (≈ 7.01 µM) | 0.5 (≈ 0.876 µM) | 1 (≈ 1.75 µM) | 0.25 µg/mL (≈ 0.438 µM) | 2 (≈ 3.51 µM) | 1 (≈ 1.75 µM) | –
9 | C[C@H]1c2ccc(NC(=O)[C@@H](N)Cc3c[nH]c4ccccc34)c(O)c2C(=O)C2=C(O)[C@]3(O)C(O)=C(C(N)=O)C(=O)[C@@H](N(C)C)C3[C@@H](O)C21 (stereo partly drawn) | 4 (≈ 6.2 µM) | 1 (≈ 1.55 µM) | 16 (≈ 24.8 µM) | 8 (≈ 12.4 µM) | 4 (≈ 6.2 µM) | 2 µg/mL (≈ 3.1 µM) | 16 (≈ 24.8 µM) | 32 (≈ 49.6 µM) | –
10 | CC(C)C[C@@H](N)C(=O)Nc1ccc2c(c1O)C(=O)C1=C(O)[C@]3(O)C(O)=C(C(N)=O)C(=O)[C@@H](N(C)C)C3[C@@H](O)C1[C@H]2C (stereo partly drawn) | 4 (≈ 6.99 µM) | 2 (≈ 3.49 µM) | 16 (≈ 27.9 µM) | 8 (≈ 14 µM) | > 32 | 2 µg/mL (≈ 3.49 µM) | – | 16 (≈ 27.9 µM) | –
11 | C[C@H]1c2ccc(NC(=O)[C@@H](N)CCC(N)=O)c(O)c2C(=O)C2=C(O)[C@]3(O)C(O)=C(C(N)=O)C(=O)[C@@H](N(C)C)C3[C@@H](O)C21 (stereo partly drawn) | > 32 | 4 (≈ 6.81 µM) | 32 (≈ 54.5 µM) | 16 (≈ 27.2 µM) | > 32 | 1 µg/mL (≈ 1.7 µM) | – | – | –
12 | CC(C)C[C@H](N)C(=O)NCC(=O)Nc1ccc2c(c1O)C(=O)C1=C(O)[C@]3(O)C(O)=C(C(N)=O)C(=O)[C@@H](N(C)C)C3[C@@H](O)C1[C@H]2C (stereo partly drawn) | > 32 | 16 (≈ 25.4 µM) | – | > 32 | > 32 | > 32 µg/mL | – | – | –
13 | CN(C)[C@@H]1C(O)=C(C(N)=O)C(=O)[C@@]2(O)C(O)=C3C(=O)c4c(O)cccc4C[C@H]3C[C@@H]12 [SANCYCLINE] | 16 (≈ 38.6 µM) | 0.25 (≈ 0.603 µM) | 4 (≈ 9.65 µM) | 2 (≈ 4.83 µM) | 2 (≈ 4.83 µM) | 0.25 µg/mL (≈ 0.603 µM) | 8 (≈ 19.3 µM) | 4 (≈ 9.65 µM) | –
14 | C[C@H]1c2ccc(NC(=O)[C@H](Cc3ccccc3)N(C)C)c(O)c2C(=O)C2=C(O)[C@]3(O)C(O)=C(C(N)=O)C(=O)[C@@H](N(C)C)C3[C@@H](O)C21 (stereo partly drawn) | 16 (≈ 25.2 µM) | 4 (≈ 6.3 µM) | – | 32 (≈ 50.4 µM) | 2 (≈ 3.15 µM) | 1 µg/mL (≈ 1.58 µM) | – | – | –
15 | C[C@H]1c2ccc(NC(=O)CN3CCCCC3)c(O)c2C(=O)C2=C(O)[C@]3(O)C(O)=C(C(N)=O)C(=O)[C@@H](N(C)C)C3[C@@H](O)C21 (stereo partly drawn) | 1 (≈ 1.71 µM) | 0.25 (≈ 0.428 µM) | – | 0.5 (≈ 0.855 µM) | 1 (≈ 1.71 µM) | 0.12 µg/mL (≈ 0.205 µM) | 2 (≈ 3.42 µM) | – | –
16 | C[C@H]1c2ccc(NC=O)c(O)c2C(=O)C2=C(O)[C@]3(O)C(O)=C(C(N)=O)C(=O)[C@@H](N(C)C)C3[C@@H](O)C21 (stereo partly drawn) | > 32 | 0.12 (≈ 0.246 µM) | – | 2 (≈ 4.1 µM) | > 32 | 0.12 µg/mL (≈ 0.246 µM) | – | – | –
17 | CN(C)c1ccc(O)c2c1CC1C[C@H]3[C@H](N(C)C)C(=O)C(C(N)=O)=C(O)[C@@]3(O)C(=O)C1=C2O (stereo partly drawn) | > 32 | 0.12 (≈ 0.262 µM) | – | 1 (≈ 2.19 µM) | 4 (≈ 8.74 µM) | 0.06 µg/mL (≈ 0.131 µM) | – | – | –
18 | CCCCNCC(=O)Nc1ccc2c(c1O)C(=O)C1=C(O)[C@]3(O)C(O)=C(C(N)=O)C(=O)[C@@H](N(C)C)C3[C@@H](O)C1[C@H]2C (stereo partly drawn) | 1 (≈ 1.75 µM) | 0.5 (≈ 0.873 µM) | 8 (≈ 14 µM) | 0.5 (≈ 0.873 µM) | 4 (≈ 6.99 µM) | 0.25 µg/mL (≈ 0.437 µM) | 4 (≈ 6.99 µM) | – | –
19 | CC(C)C(=O)Nc1ccc2c(c1O)C(=O)C1=C(O)[C@]3(O)C(O)=C(C(N)=O)C(=O)[C@@H](N(C)C)C3[C@@H](O)C1[C@H]2C (stereo partly drawn) | > 32 | 1 (≈ 1.89 µM) | – | > 32 | > 32 | 0.5 µg/mL (≈ 0.944 µM) | – | – | 16 (≈ 30.2 µM)
20 | CC(C)C[C@H](NC(=O)[C@H](CC(C)C)NC(=O)[C@H](CC(C)C)NC(=O)[C@@H](N)CC(C)C)C(=O)Nc1ccc2c(c1O)C(=O)C1=C(O)[C@]3(O)C(O)=C(C(N)=O)C(=O)[C@@H](N(C)C)C3[C@@H](O)C1[C@H]2C (stereo partly drawn) (H-LLLL-X1) | > 32 | 16 (≈ 17.5 µM) | – | > 32 | > 32 | 32 µg/mL (≈ 35.1 µM) | – | – | –
21 | CC(C)C[C@H](NC(=O)CN)C(=O)Nc1ccc2c(c1O)C(=O)C1=C(O)[C@]3(O)C(O)=C(C(N)=O)C(=O)[C@@H](N(C)C)C3[C@@H](O)C1[C@H]2C (stereo partly drawn) | > 32 | 16 (≈ 25.4 µM) | – | > 32 | > 32 | > 32 µg/mL | – | – | –
22 | CNCC(=O)Nc1ccc2c(c1O)C(=O)C1=C(O)[C@]3(O)C(O)=C(C(N)=O)C(=O)[C@@H](N(C)C)C3[C@@H](O)C1[C@H]2C (stereo partly drawn) | 4 (≈ 7.54 µM) | 8 (≈ 15.1 µM) | > 32 | 8 (≈ 15.1 µM) | 8 (≈ 15.1 µM) | 4 µg/mL (≈ 7.54 µM) | > 32 | > 32 | –
23 | C[C@H]1c2ccc(NC(=O)CN)c(O)c2C(=O)C2=C(O)[C@]3(O)C(O)=C(C(N)=O)C(=O)[C@@H](N(C)C)C3[C@@H](O)C21 (stereo partly drawn) | 8 (≈ 15.5 µM) | 8 (≈ 15.5 µM) | > 32 | 8 (≈ 15.5 µM) | 16 (≈ 31 µM) | 4 µg/mL (≈ 7.74 µM) | > 32 | > 32 | –
24 | CCCCCCCCCC(=O)Nc1ccc2c(c1O)C(=O)C1=C(O)[C@]3(O)C(O)=C(C(N)=O)C(=O)[C@@H](N(C)C)C3[C@@H](O)C1[C@H]2C (stereo partly drawn) | > 32 | > 32 | – | > 32 | > 32 | 16 µg/mL (≈ 26.1 µM) | – | – | –
